# Measurements taken from ChEMBL document CHEMBL1140872, “Discovery of a potent and selective inhibitor for human carbonyl reductase 1 from propionate scanning applied to the macrolide zearalenone” (Bioorg Med Chem, 2009).
# Key:
# [1] = target: T1, Carbonyl reductase [NADPH] 3 (Homo sapiens) (UniProt O75828); test: Binding affinity to human recombinant carbonyl reductase 3 expressed in Escherichia coli assessed as thermal shift by differential scanning fluorimetry in presence of NADPH
# T1 sequence (whole entry): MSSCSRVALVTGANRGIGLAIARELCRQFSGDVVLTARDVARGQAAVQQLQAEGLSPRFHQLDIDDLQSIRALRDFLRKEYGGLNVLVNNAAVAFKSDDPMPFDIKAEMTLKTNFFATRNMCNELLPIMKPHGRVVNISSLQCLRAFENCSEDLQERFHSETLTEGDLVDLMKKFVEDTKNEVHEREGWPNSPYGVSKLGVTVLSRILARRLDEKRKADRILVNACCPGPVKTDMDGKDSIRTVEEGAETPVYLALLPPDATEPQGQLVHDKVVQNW
# Method in brief: (§1)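 Thermal-shift (DSF) binding assay with purified recombinant catalytic domains or proteins carrying an N- or C-terminal His6 tag or GST fusion. Purity was >95% by SDS/PAGE and identity was confirmed by MS. Protein was at 2 µM final in 10 mM HEPES pH 7.5 and 150 mM NaCl. Tm shift is reported, with 2 °C as the threshold for binding.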
# [2] = target: T1, Carbonyl reductase [NADPH] 3 (Homo sapiens); test: Binding affinity to human recombinant carbonyl reductase 3 expressed in Escherichia coli assessed as thermal shift by differential scanning fluorimetry in presence of NADP+; method in brief: as §1
# [3] = target: T1, Carbonyl reductase [NADPH] 3 (Homo sapiens); test: Binding affinity to human recombinant carbonyl reductase 3 expressed in Escherichia coli assessed as thermal shift by differential scanning fluorimetry in absence of cofactor; method in brief: as §1
# [4] = target: T2, Carbonyl reductase [NADPH] 1 (Homo sapiens) (UniProt P16152); test: Binding affinity to human recombinant carbonyl reductase 1 expressed in Escherichia coli assessed as thermal shift by differential scanning fluorimetry in presence of NADP+; method in brief: as §1
# T2 sequence (whole entry): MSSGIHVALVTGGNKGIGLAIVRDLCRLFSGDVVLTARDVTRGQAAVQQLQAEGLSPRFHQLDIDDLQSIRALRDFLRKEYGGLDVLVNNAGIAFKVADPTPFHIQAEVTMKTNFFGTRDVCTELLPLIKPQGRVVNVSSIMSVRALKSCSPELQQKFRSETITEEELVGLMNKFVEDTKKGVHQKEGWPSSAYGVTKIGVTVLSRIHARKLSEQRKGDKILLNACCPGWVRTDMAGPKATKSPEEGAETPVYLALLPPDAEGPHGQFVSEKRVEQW
# [5] = target: T2, Carbonyl reductase [NADPH] 1 (Homo sapiens); test: Binding affinity to human recombinant carbonyl reductase 1 expressed in Escherichia coli assessed as thermal shift by differential scanning fluorimetry in absence of cofactor; method in brief: as §1
# [6] = target: T2, Carbonyl reductase [NADPH] 1 (Homo sapiens); test: Binding affinity to human recombinant carbonyl reductase 1 expressed in Escherichia coli assessed as thermal shift by differential scanning fluorimetry in presence of NADPH; method in brief: as §1
# [7] = target: T3, Carbonyl reductase [NADPH] 1 (Homo sapiens, UniProt P16152); test: Binding affinity to human recombinant carbonyl reductase 1 expressed in Escherichia coli assessed as NADPH oxidation using isatin as substrate
# T3 sequence (P16152 whole entry): T2 sequence (whole entry)
# Method in brief: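 Purified recombinant CBR1 (200 nM) and NADPH were added to compound in 50 mM sodium phosphate, pH 6.8, 1 mM MgCl2. NADPH oxidation was followed as the fluorescence decrease at 460 nm (excitation 355 nm). Rates came from linear regression after normalising to the fluorescence rise at injection. Compounds were titrated at two isatin levels, with no-protein background subtracted. Sigmoidal fit gave IC50, then Ki from the isatin concentration.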
# [8] = target: T2, Carbonyl reductase [NADPH] 1 (Homo sapiens); test: Binding affinity to human recombinant carbonyl reductase 1 expressed in Escherichia coli assessed as NADPH oxidation at 200 uM relative to isatin
# Method in brief: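 Substrate test used 200 nM purified CBR1 and 200 µM NADPH, injected onto compound at 200 µM in 50 mM sodium phosphate pH 6.8 with 1 mM MgCl2. NADPH oxidation was read as the fluorescence decrease at 460 nm (excitation 355 nm). Rate came from linear regression after normalizing to the fluorescence rise on injection. Run in triplicate and expressed as % of the isatin rate.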
SMILES,Tm [1] [°C],Tm [2] [°C],Tm [3] [°C],Tm [4] [°C],Tm [5] [°C],Tm [6] [°C],IC50 [7] [µM],Ki [7] [µM],Activity [8] [%]
O=c1c(-c2ccc(O)cc2)coc2cc(O)cc(O)c12,< 2,< 2,< 2,< 2,< 2,< 2,,,
O=c1c(O)c(-c2ccc(O)c(O)c2)oc2cc(O)cc(O)c12,< 2,< 2,< 2,< 2,< 2,< 2,,,
Oc1cc(Cl)ccc1Oc1ccc(Cl)cc1Cl [TRICLOSAN],< 2,< 2,< 2,3.4,< 2,< 2,0.4,0.06,
COc1ccc(-c2coc3cc(O)cc(O)c3c2=O)cc1 [BIOCHANIN],< 2,< 2,< 2,2.7,< 2,< 2,12.7,2.03,9.3
O=c1cc(-c2ccccc2)oc2cc(O)cc(O)c12 [CHRYSIN],< 2,< 2,< 2,4.6,< 2,< 2,0.67,0.11,16.3
COc1cc(O)c2c(c1)oc(=O)c1c3cc(O)c(O)cc3oc21 [WEDELOLACTONE],< 2,< 2,< 2,5.1,2,< 2,3.78,0.6,5.8
O=C1C[C@@H](c2ccc(O)cc2)Oc2cc(O)cc(O)c21 [NARINGENIN],< 2,< 2,< 2,2.3,< 2,< 2,21.5,3.43,4.7
